Structures can show the parent of a compound that is named as a salt. Activity calls are given as the source filed them. The rule behind the calls is not given here.
Legend:
[1] = Inhibition of Sporosarcina pasteurii CCM 2056 urease assessed as reduction in ammonia production using urea as substrate measured for 120 mins by phenol-hypochlorite method
BALB/3T3 = test: Cytotoxicity against mouse BALB/3T3 cells assessed as reduction in cell proliferation after 72 hrs by SRB assay; assay type: cell-based; details: balb/3t3, 72 h
Method in brief: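 Mouse BALB/3T3 fibroblasts were scored by SRB assay, with cytotoxicity given as LC50 values.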

Sporosarcina pasteurii [2] = test: Time-dependent Sporosarcina pasteurii CCM 2056 urease assessed as reduction in ammonia production using urea as substrate by phenol-hypochlorite method
Sporosarcina pasteurii [3] = test: Competitive inhibition of Sporosarcina pasteurii CCM 2056 urease assessed as reduction in ammonia production preincubated with enzyme followed by addition of varying levels of urea as substrate measured for 120 mins by Lineweaver-Burk plot analysis
Sporosarcina pasteurii [4] = test: Reversible inhibition of Sporosarcina pasteurii CCM 2056 urease assessed as reduction in ammonia production by measuring recovery of enzyme activity at 10 times IC50 preincubated for 60 mins followed by 100-fold dilution in to PBS containing urea as substrate by Berthelot colorimetric assay relative to control; set-up: Activity: scale not given: the % may be the effect or the level left
[5] = Inhibition of Sporosarcina pasteurii CCM 2056 urease assessed as reduction in ammonia production by measuring initial state enzyme-inhibitor complex using urea as substrate measured for 120 mins by phenol-hypochlorite method
[6] = Inhibition of Sporosarcina pasteurii CCM 2056 urease assessed as reduction in ammonia production by measuring steady state enzyme-inhibitor complex using urea as substrate measured for 120 mins by phenol-hypochlorite method
[7] = Glutathione reactivity up to 15 mins in presence of 10 mM GSH by 1H NMR analysis
[8] = Glutathione reactivity in pH 7.4 PBS measured after 6 to 36 hrs in presence of 1.375 mmol GSH by DTNB reagent based spectrophotometric method
Method in brief: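 Glutathione served as a model reactive-thiol compound. Unreacted GSH was quantified spectrophotometrically by a modified Ellman method, and reaction progress was followed over time up to 36 h.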

[9] = Inhibition of Proteus mirabilis 543 urease at pH 5.5 assessed as reduction in ammonia production using urea as substrate measured after 15 mins by NaOH-hypochlorite method
Method in brief: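 Intact Proteus mirabilis cells were tested at pH 5.5, matching physiological urine, with 5 mM urea. Inhibitors were added without preincubation, and IC50 was determined.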

[10] = Inhibition of Proteus mirabilis 543 urease at pH 5.5 assessed as reduction in ammonia production using urea as substrate preincubated for 120 mins followed by substrate addition measured after 15 mins by NaOH-hypochlorite method
Method in brief: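 Intact Proteus mirabilis cells were preincubated with inhibitors in PBS for 2 h, then tested at pH 5.5, matching urine acidity, with 5 mM urea. IC50 was determined.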

[11] = Cytotoxicity against mouse BALB/3T3 cells assessed as inhibition of cell proliferation at 100 uM after 72 hrs by SRB assay relative to control; assay type: cell-based
Method in brief: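 Mouse BALB/3T3 cells were tested by SRB assay at a single concentration of 100, with the result given as percent inhibition of proliferation.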

Proteus mirabilis = test: Inhibition of Proteus mirabilis 543 urease at pH 5.5 assessed as reduction in ammonia production using urea as substrate followed by substrate addition by NaOH-hypochlorite method; details: TDE = time-dependent effect
[12] = Glutathione reactivity after 36 hrs in presence of 10 mM GSH by 1H NMR analysis
Papain (Carica papaya) [13] = biological target: T1, Papain (Carica papaya) (UniProt P00784); test: Inhibition of Carica papaya papain at 0.1 to 0.25 mM using BzArgOEt as substrate measured for 30 mins
T1 sequence (whole entry): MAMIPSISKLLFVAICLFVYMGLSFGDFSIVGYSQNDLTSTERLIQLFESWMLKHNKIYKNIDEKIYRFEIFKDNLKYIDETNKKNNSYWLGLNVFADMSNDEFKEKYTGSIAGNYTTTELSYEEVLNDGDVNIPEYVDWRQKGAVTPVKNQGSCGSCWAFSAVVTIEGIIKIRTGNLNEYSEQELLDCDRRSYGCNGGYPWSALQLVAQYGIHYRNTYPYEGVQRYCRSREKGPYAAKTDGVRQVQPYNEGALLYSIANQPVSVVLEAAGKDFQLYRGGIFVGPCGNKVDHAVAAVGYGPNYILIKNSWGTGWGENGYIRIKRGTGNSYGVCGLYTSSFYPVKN

Papain (Carica papaya) [14] = biological target: T1, Papain (Carica papaya); test: Inhibition of Carica papaya papain at 0.1 to 1 mM using BzArgOEt as substrate measured for 30 mins

Row | SMILES | Ki ([1]; read-out: Ki) [µM] | LC50 (BALB/3T3) | TDI (Sporosarcina pasteurii [2]) | mode of inhibition (Sporosarcina pasteurii [3]) | Activity (Sporosarcina pasteurii [4]) [%] | Ki ([5]; read-out: Ki) [µM] | Ki ([6]; read-out: Ki) [µM] | K [8] [M⁻¹ s⁻¹] | log K [8] | IC50 ([9]; read-out: IC50) [µM] | IC50 ([10]; read-out: IC50) [µM] | inhibition at 72 h, 100 µM [11] [%] | inhibition (Proteus mirabilis) | other results
1 | COC(=O)/C=C/C(=O)OC [DIMETHYL FUMARATE] | 21.3 | 39.7 µM | Active | Active | 36.8 | 311 | 21.7 | 2.62 | 2.2 |  |  |  |  | Drug metabolism [7]: Metabolite detected
2 | CC(=O)NO [ACETOHYDROXAMIC ACID] | 3.3 |  |  |  | 29.1 |  |  |  |  | 169 | 91.4 |  |  | 
3 | O=C1C=CCC1 | 0.291 | 86.5 µM | Active | Active | 15.3 | 11.2 | 0.232 | 0.487 | 1.5 |  |  |  |  | 
4 | COC(=O)C#CC(=O)OC | 0.00977 | 29.8 µM | Active | Active | 9.2 | 0.973 | 0.0124 | 6.47 | 2.59 |  |  |  |  | Drug metabolism [7]: Metabolite detected
5 | CCOC(=O)/C=C/c1ccccc1 [ETHYL CINNAMATE] |  |  |  |  |  |  |  | 1.21e-05 | -3.14 |  |  | 29.1 | Tde | Ki [1]: Not Active; inhibition (Sporosarcina pasteurii [4]): inactive; IC50 [9]: Not Active; IC50 [10]: Not Active; Ki [5]: Not Active; Ki [6]: Not Active
6 | O=C1C=CCCC1 | 0.766 |  | Active | Active | 27.2 | 22.8 | 0.267 | 0.37 | 1.35 |  |  | 29.8 |  | 
7 | Cc1ccc(C(=O)/C=C/C(=O)O)cc1 | 6.36 |  | Active | Active | 32.7 | 77.1 | 6.64 | 0.333 | 1.3 |  |  | 31.3 |  | 
8 | COC(=O)/C=C/C1=CC(=O)CC1 | 0.285 |  | Active | Active | 16.7 | 16.7 | 0.316 | 0.166 | 0.998 |  |  | 35.2 |  | 
9 | O=C(O)/C=C/c1ccccc1 [CINNAMIC ACID] | 21.5 |  | Active | Active | 40.3 | 595 | 23 | < 1.67e-06 | > -4 | 492 | 125 |  | Tde | Drug metabolism [12]: Metabolite not detected; inhibition (Papain (Carica papaya) [13]): inactive
10 | CCOC(=O)/C=C/C(=O)c1ccccc1 | 3.96 | 24.5 µM | Active | Active | 30.2 | 29.2 | 1.21 | 2.18 | 2.12 |  |  |  |  | 
11 | COC(=O)/C=C/C1=CC(=O)CCC1 | 0.694 |  | Active | Active | 23.6 | 46.5 | 0.766 | 0.0703 | 0.63 |  |  |  |  | 
12 | O=C(O)/C=C/C(=O)O [FUMARIC ACID] | 36.5 | Non-Toxic | Active | Active | 39.7 | 432 | 37.1 | 5e-05 | -2.52 | 182 | 65.5 |  | Tde | inhibition (Papain (Carica papaya) [14]): inactive
13 | O=C(O)C#CC(=O)O | 0.0425 | Non-Toxic | Active | Active | 10.9 | 3.95 | 0.0553 | 0.000122 | -2.14 | 326 | 88.6 |  | Tde | inhibition (Papain (Carica papaya) [14]): inactive
